Measured values: ChEMBL document CHEMBL2434913 (Bioorg Med Chem Lett, 2013)

Assays:
[1] = molecular target: T1, Prostaglandin G/H synthase 2 (Mus musculus, UniProt Q05769); test: Inhibition of purified mouse COX-2 assessed as inhibition of PGE2/PGD2 formation preincubated for 3 mins before arachidonic acid substrate addition measured after 30 seconds by LC-MS-MS method
T1 sequence (Q05769 whole entry): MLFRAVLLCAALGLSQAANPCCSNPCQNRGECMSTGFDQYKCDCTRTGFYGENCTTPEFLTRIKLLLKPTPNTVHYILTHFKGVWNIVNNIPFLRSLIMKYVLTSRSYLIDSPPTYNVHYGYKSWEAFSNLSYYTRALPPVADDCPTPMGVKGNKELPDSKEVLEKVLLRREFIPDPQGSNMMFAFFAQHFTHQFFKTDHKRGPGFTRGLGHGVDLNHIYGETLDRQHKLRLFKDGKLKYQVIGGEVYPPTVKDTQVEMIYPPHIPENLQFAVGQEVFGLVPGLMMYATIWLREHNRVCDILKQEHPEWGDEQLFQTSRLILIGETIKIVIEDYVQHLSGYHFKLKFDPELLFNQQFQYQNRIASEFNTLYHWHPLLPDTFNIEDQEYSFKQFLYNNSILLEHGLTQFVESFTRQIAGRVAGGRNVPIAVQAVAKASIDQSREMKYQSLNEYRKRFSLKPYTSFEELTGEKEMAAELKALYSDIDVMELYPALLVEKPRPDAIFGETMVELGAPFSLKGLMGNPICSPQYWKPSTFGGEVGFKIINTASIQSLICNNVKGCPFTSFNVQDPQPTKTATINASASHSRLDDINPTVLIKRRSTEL

[2] = molecular target: T1, Prostaglandin G/H synthase 2; test: Inhibition of purified mouse COX-2 assessed as inhibition of PGE2-G/PGD2-G formation preincubated for 3 mins before 2-AG substrate addition measured after 30 seconds by LC-MS-MS method
[3] = molecular target: T2, Prostaglandin G/H synthase 2 (Mus musculus) (UniProt Q05769); test: Inhibition of purified mouse COX-2 assessed as inhibition of PGE2/PGD2 formation preincubated at 10 uM for 3 mins before arachidonic acid substrate addition measured after 30 seconds by LC-MS-MS method
T2 sequence (whole entry): T1 sequence (Q05769 whole entry)
Summary of the method: (§1)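 Purified murine COX-2 (50 nM) preincubated 3 min with test agent at 10 µM in DMSO, alongside a solvent control. Then 2-AG or AA added at 5 µM, 37 °C, for 30 s. Read-out is percent inhibition of substrate oxygenation versus control. Mean ± SD, n = 6.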

[4] = molecular target: T2, Prostaglandin G/H synthase 2 (Mus musculus); test: Inhibition of purified mouse COX-2 assessed as inhibition of PGE2-G/PGD2-G formation preincubated at 10 uM for 3 mins before 2-AG substrate addition measured after 30 seconds by LC-MS-MS method; summary of the method: as §1

IC50 [1] [nM] | IC50 [2] [nM] | inhibition [3] [%] | inhibition [4] [%] | SMILES
200 | 30 | 60 |  | Cc1ccc(Nc2c(Cl)cccc2Cl)c(CC(=O)O)c1
 | 1000 | 0 |  | Cc1ccc(Nc2c(F)cccc2F)c(CC(=O)O)c1
 | 1800 | 0 |  | Cc1ccc(Nc2ccccc2F)c(CC(=O)O)c1
 | 70 | 32 |  | Cc1ccc(Nc2c(Cl)cc(Cl)cc2Cl)c(CC(=O)O)c1
 | 40 |  |  | O=C(O)Cc1ccccc1Nc1c(F)cccc1Cl

More lines, now with the values behind:

SMILES | IC50 [1] [nM] | IC50 [2] [nM] | inhibition [3] [%] | inhibition [4] [%]
O=C(O)Cc1ccccc1Nc1c(Cl)cc(Br)cc1Cl | 140 | 60 | 55 | 
Cc1cccc(F)c1Nc1ccccc1CC(=O)O |  |  | 0 | 15
O=C(O)Cc1ccccc1Nc1c(F)cccc1F |  | 1200 |  | 
Cc1ccc(Nc2ccccc2)c(CC(=O)O)c1 |  |  | 10 | 0
O=C(O)Cc1ccccc1Nc1ccccc1F |  |  | 0 | 25
O=C(O)Cc1ccccc1Nc1ccccc1Cl |  | 3900 |  | 
Cc1ccc(Nc2ccccc2Cl)c(CC(=O)O)c1 |  | 60 | 0 | 
Cc1ccc(Nc2c(C)cccc2F)c(CC(=O)O)c1 |  |  | 0 | 0
